Experimental data as given in ChEMBL document CHEMBL1159121, “Synthesis, in vitro structure-activity relationship, and in vivo studies of 2-arylthiazolidine-4-carboxylic acid amides as anticancer agents” (Bioorg Med Chem, 2010).

Key:
[1] = system: CCRF-CEM; experiment: Growth inhibition of human CCRF-CEM cells; type: functional
[2] = system: RXF 393; experiment: Growth inhibition of human RXF393 cells; type: functional
[3] = system: SK-MEL-28; experiment: Growth inhibition of human SK-MEL-28 cells; type: functional
[4] = system: SK-MEL-5; experiment: Growth inhibition of human SK-MEL-5 cells; type: functional
[5] = system: OVCAR-8; experiment: Growth inhibition of human OVCAR8 cells; type: functional
[6] = system: U-251; experiment: Growth inhibition of human U251 cells; type: functional
[7] = system: LOX IMVI; experiment: Growth inhibition of human LOXIMVI cells; type: functional
[8] = system: HCT-15; experiment: Growth inhibition of human HCT15 cells; type: functional
[9] = system: UACC-62; experiment: Growth inhibition of human UACC62 cells; type: functional
[10] = system: PC-3; experiment: Growth inhibition of human PC3 cells; type: functional
[11] = system: MDA-MB-231; experiment: Growth inhibition of human MDA-MB-231 cells; type: functional
[12] = system: HL-60(TB); experiment: Growth inhibition of human HL-60(TB) cells; type: functional
[13] = system: OVCAR-5; experiment: Growth inhibition of human OVCAR5 cells; type: functional
[14] = system: RH7777; experiment: Cytotoxicity against rat RH7777 cells after 96 hrs by SRB assay; type: cell-based; conditions: RH7777, 96 h
How it was run: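 Prostate lines in RPMI1640/10% FBS; RH7777 in DMEM/10% FBS. Cells TCA-fixed, stained with 0.4% SRB, absorbance read at 540 nm. IC50 from nonlinear regression of % survival against concentration.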

[15] = system: DU-145; experiment: Growth inhibition of human DU145 cells; type: functional
[16] = system: SR; experiment: Growth inhibition of human SR cells; type: functional
[17] = system: HCC 2998; experiment: Growth inhibition of human HCC2998 cells; type: functional
[18] = system: NCI-H226; experiment: Growth inhibition of human NCI-H226 cells; type: functional
[19] = system: SF-268; experiment: Growth inhibition of human SF268 cells; type: functional
[20] = system: NCI/ADR-RES; experiment: Growth inhibition of human NCI/ADR-RES cells; type: functional
[21] = system: HCT-116; experiment: Growth inhibition of human HCT116 cells; type: functional
[22] = system: SW-620; experiment: Growth inhibition of human SW620 cells; type: functional
[23] = system: SNB-75; experiment: Growth inhibition of human SNB75 cells; type: functional
[24] = system: UO-31; experiment: Growth inhibition of human UO31 cells; type: functional
[25] = system: SF-539; experiment: Growth inhibition of human SF539 cells; type: functional
[26] = system: SN12C; experiment: Growth inhibition of human SN12C cells; type: functional
[27] = Growth inhibition of human Hs 578T cells; type: functional
[28] = system: ACHN; experiment: Growth inhibition of human ACHN cells; type: functional
[29] = system: NCI-H522; experiment: Growth inhibition of human NCI-H522 cells; type: functional
[30] = system: 786-0; experiment: Growth inhibition of human 786-0 cells; type: functional
[31] = system: MDA-MB-435; experiment: Growth inhibition of human MDA-MB-435 cells; type: functional
[32] = system: NCI-H322M; experiment: Growth inhibition of human NCI-H322M cells; type: functional
[33] = Cytotoxicity against human fibroblasts after 48 hrs by SRB assay; type: cell-based; conditions: Fibroblast
How it was run: (§1)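 Melanoma lines and control fibroblasts grown at 37 °C, 5% CO2, then exposed to a wide concentration range for 48 h in round-bottom 96-well plates. Fixed with 10% TCA, stained with SRB, protein read at 560 nm. IC50 (50% growth inhibition versus untreated) obtained by nonlinear regression.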

[34] = system: OVCAR-3; experiment: Growth inhibition of human OVCAR-3 cells; type: functional
[35] = system: HT-29; experiment: Growth inhibition of human HT-29 cells; type: functional
[36] = system: EKVX; experiment: Growth inhibition of human EKVX cells; type: functional
[37] = system: MOLT-4; experiment: Growth inhibition of human MOLT4 cells; type: functional
[38] = Antiproliferative activity against human WM164 cells after 48 hrs by SRB assay; type: functional, cell-based; conditions: WM164, 48 h; how it was run: as §1
[39] = system: SF-295; experiment: Growth inhibition of human SF295 cells; type: functional
[40] = system: SNB-19; experiment: Growth inhibition of human SNB19 cells; type: functional
[41] = Antiproliferative activity against mouse B16-F1 cells after 48 hrs by SRB assay; type: functional, cell-based; conditions: B16-F1, 48 h; how it was run: as §1
[42] = read-out: LC50 (the source's name)

CCCCCCCCCCCCCCCCNC(=O)[C@@H]1CSC(c2ccc(NC(C)=O)cc2)N1 (mixture of isomers)
GI50 [1]: 120 nM | TGI [1]: 400 nM | CC50 [1, 42]: 13000 nM | GI50 [2]: 200 nM | TGI [2]: 350 nM | CC50 [2, 42]: 620 nM | GI50 [3]: 130 nM | TGI [3]: 260 nM | CC50 [3, 42]: 520 nM | GI50 [4]: 750 nM | TGI [4]: 2130 nM | CC50 [4, 42]: 5130 nM | GI50 [5]: 280 nM | TGI [5]: 730 nM | CC50 [5, 42]: > 100000 nM | GI50 [6]: 180 nM | TGI [6]: 330 nM | CC50 [6, 42]: 620 nM | GI50 [7]: 140 nM | TGI [7]: 300 nM | CC50 [7, 42]: 830 nM | GI50 [8]: 1000 nM | TGI [8]: 3220 nM | CC50 [8, 42]: 11900 nM | GI50 [9]: 1080 nM | TGI [9]: 2330 nM | CC50 [9, 42]: 50200 nM | GI50 [10]: 170 nM | TGI [10]: 340 nM | CC50 [10, 42]: 640 nM | GI50 [11]: 180 nM | TGI [11]: 320 nM | CC50 [11, 42]: 590 nM | GI50 [12]: 170 nM | TGI [12]: 370 nM | CC50 [12, 42]: 790 nM | GI50 [13]: 200 nM | TGI [13]: 370 nM | CC50 [13, 42]: 670 nM | IC50 [14]: 6800 nM | GI50 [15]: 270 nM | TGI [15]: 630 nM | CC50 [15, 42]: 2150 nM | GI50 [16]: 160 nM | TGI [16]: 350 nM | CC50 [16, 42]: 810 nM | GI50 [17]: 440 nM | TGI [17]: 1810 nM | CC50 [17, 42]: 4580 nM | GI50 [18]: 230 nM | TGI [18]: 390 nM | CC50 [18, 42]: 690 nM | GI50 [19]: 160 nM | TGI [19]: 310 nM | CC50 [19, 42]: 600 nM | GI50 [20]: 250 nM | TGI [20]: 520 nM | CC50 [20, 42]: 170 nM | GI50 [21]: 180 nM | TGI [21]: 330 nM | CC50 [21, 42]: 600 nM | GI50 [22]: 210 nM | TGI [22]: 430 nM | CC50 [22, 42]: 890 nM | GI50 [23]: 180 nM | TGI [23]: 330 nM | CC50 [23, 42]: 580 nM | GI50 [24]: 190 nM | TGI [24]: 340 nM | CC50 [24, 42]: 6100 nM | GI50 [25]: 260 nM | TGI [25]: 700 nM | CC50 [25, 42]: 2810 nM | GI50 [26]: 350 nM | TGI [26]: 510 nM | CC50 [26, 42]: 740 nM | GI50 [27]: 180 nM | TGI [27]: 380 nM | CC50 [27, 42]: 780 nM | GI50 [28]: 210 nM | TGI [28]: 470 nM | CC50 [28, 42]: 1100 nM | GI50 [29]: 3810 nM | TGI [29]: 20700 nM | CC50 [29, 42]: > 100000 nM | GI50 [30]: 220 nM | TGI [30]: 420 nM | CC50 [30, 42]: 770 nM | GI50 [31]: 150 nM | TGI [31]: 300 nM | CC50 [31, 42]: 600 nM | GI50 [32]: 280 nM | TGI [32]: 850 nM | CC50 [32, 42]: 3220 nM | IC50 [33]: 16000 nM | GI50 [34]: 220 nM | TGI [34]: 420 nM | CC50 [34, 42]: 790 nM | GI50 [35]: 230 nM | TGI [35]: 480 nM | CC50 [35, 42]: 1090 nM | GI50 [36]: 300 nM | TGI [36]: 880 nM | CC50 [36, 42]: 4110 nM | GI50 [37]: 150 nM | TGI [37]: 340 nM | CC50 [37, 42]: 790 nM | IC50 [38]: 1100 nM | GI50 [39]: 280 nM | TGI [39]: 1060 nM | CC50 [39, 42]: 4090 nM | GI50 [40]: 190 nM | TGI [40]: 400 nM | CC50 [40, 42]: 820 nM | IC50 [41]: 2200 nM
